Experimental data reported in ChEMBL document CHEMBL2163266, “3,3'-Disubstituted bipolar biphenyls as inhibitors of nuclear receptor coactivator binding” (Bioorg Med Chem Lett, 2012).
Active and inactive are the calls of the source. The calls are words filed in the database; no cut-off is given here.

Legend:
[1] = biological target: T1, Estrogen receptor (Homo sapiens) (UniProt P03372); test: Agonist activity at ERalpha co-activator binding domain expressed in human HepG2 cells assessed as […] LXXLL2 binding measured as […] activity at <20 uM; type: cell-based
T1 sequence (whole entry): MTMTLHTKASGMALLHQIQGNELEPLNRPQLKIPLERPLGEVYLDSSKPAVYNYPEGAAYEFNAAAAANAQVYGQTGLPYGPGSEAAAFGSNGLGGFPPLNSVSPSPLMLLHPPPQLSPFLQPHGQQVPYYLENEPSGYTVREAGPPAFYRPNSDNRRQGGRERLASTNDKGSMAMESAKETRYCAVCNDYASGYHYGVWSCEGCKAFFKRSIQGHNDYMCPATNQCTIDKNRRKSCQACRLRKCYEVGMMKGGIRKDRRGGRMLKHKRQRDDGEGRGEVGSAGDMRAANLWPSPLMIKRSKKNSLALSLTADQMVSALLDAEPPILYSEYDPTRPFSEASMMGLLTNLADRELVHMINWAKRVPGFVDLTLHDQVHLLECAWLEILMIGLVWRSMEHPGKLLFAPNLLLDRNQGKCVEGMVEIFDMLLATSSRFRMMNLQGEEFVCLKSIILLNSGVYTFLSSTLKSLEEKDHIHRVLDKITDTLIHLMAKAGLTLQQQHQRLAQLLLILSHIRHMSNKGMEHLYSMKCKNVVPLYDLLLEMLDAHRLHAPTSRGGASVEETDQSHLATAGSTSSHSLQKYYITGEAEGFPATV
How it was run: (§1)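 HepG2 cells co-transfected with VP16-ERα, pM-GRIP1-LXXLL2, the 5xGal4-Luc3 reporter and a pCMV-β-gal normalization control. Serial twofold dilutions given with or without 1 nM estradiol, 40 h, then reporter read. Scored as >50% increase or decrease in reporter activity within concentration bands (<20, 20–50, >50 µM); <20% change scored 0.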

HepG2 = test: Cytotoxicity against human HepG2 cells expressing ERalpha co-activator binding domain at >50 uM; type: cell-based
CV-1 = test: Cytotoxicity against african green monkey CV1 cells at >50 uM; type: cell-based; conditions: chlorocebus aethiops
[2] = biological target: T1, Estrogen receptor (Homo sapiens); test: Antagonist activity at ERalpha co-activator binding domain expressed in human HepG2 cells assessed as inhibition of E2-induced […] LXXLL2 binding measured as decrease in […] activity after 40 hrs by luciferase reporter gene assay; type: cell-based; set-up: concentration or dose not given beside the values; how it was run: as §1
[3] = biological target: T1, Estrogen receptor (Homo sapiens); test: Antagonist activity at ERalpha in human MCF7 cells assessed as reduction in E2-induced SDF1 expression at 20 uM incubated for 2 hrs prior to E2-induction measured after 14 hrs by qPCR analysis; type: functional, cell-based; set-up: scale not given: the % may be the effect or the level left
How it was run: (§2)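 MCF-7 (ER+) cells pretreated 2 h with 20 µM compound, then exposed to vehicle or estradiol for 14 h before target gene expression was measured.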

[4] = biological target: T1, Estrogen receptor (Homo sapiens); test: Agonist activity at ERalpha in human MCF7 cells assessed as increase in PR expression at 20 uM incubated for 2 hrs measured after 14 hrs by qPCR analysis relative to E2; type: functional, cell-based; how it was run: as §2
MCF7 [5] = test: Effect on IDH3A expression in human MCF7 cells at 20 uM incubated for 2 hrs measured after 14 hrs by qPCR analysis relative to E2; type: functional, cell-based; how it was run: as §2
[6] = biological target: T1, Estrogen receptor (Homo sapiens); test: Antagonist activity at ERalpha co-activator binding domain in human Hec1 cells assessed as inhibition of co-activator binding by reporter gene assay; type: cell-based
[7] = biological target: T1, Estrogen receptor (Homo sapiens); test: Binding affinity to ERalpha co-activator binding domain by TR-FRET assay
[8] = biological target: T1, Estrogen receptor (Homo sapiens); test: Antagonist activity at ERalpha in human MCF7 cells assessed as reduction in E2-induced PR expression at 20 uM incubated for 2 hrs prior to E2-induction measured after 14 hrs by qPCR analysis; type: functional, cell-based; set-up: scale not given: the % may be the effect or the level left; how it was run: as §2
[9] = biological target: T1, Estrogen receptor (Homo sapiens); test: Agonist activity at ERalpha in human MCF7 cells assessed as increase in PS2 expression at 20 uM incubated for 2 hrs measured after 14 hrs by qPCR analysis relative to E2; type: functional, cell-based; how it was run: as §2
[10] = biological target: T1, Estrogen receptor (Homo sapiens); test: Antagonist activity at ERalpha in human MCF7 cells assessed as reduction in E2-induced PS2 expression at 20 uM incubated for 2 hrs prior to E2-induction measured after 14 hrs by qPCR analysis; type: functional, cell-based; set-up: scale not given: the % may be the effect or the level left; how it was run: as §2
[11] = biological target: T1, Estrogen receptor (Homo sapiens); test: Agonist activity at ERalpha in human MCF7 cells assessed as increase in SDF1 expression at 20 uM incubated for 2 hrs measured after 14 hrs by qPCR analysis relative to E2; type: functional, cell-based; how it was run: as §2
MCF7 [12] = test: Effect on E2-induced IDH3A expression in human MCF7 cells at 20 uM incubated for 2 hrs measured after 14 hrs by qPCR analysis; type: functional, cell-based; how it was run: as §2
[13] = biological target: T1, Estrogen receptor (Homo sapiens); test: Antagonist activity at ERalpha co-activator binding domain expressed in human HepG2 cells assessed as inhibition of E2-induced […] LXXLL2 binding measured as decrease in […] activity at 20 to 50 uM after 40 hrs by luciferase reporter gene assay; type: cell-based; how it was run: as §1
[14] = biological target: T1, Estrogen receptor (Homo sapiens); test: Activity at ERalpha in human MCF7 cells assessed as increase in E2-induced PR expression at 20 uM incubated for 2 hrs prior to E2-induction measured after 14 hrs by qPCR analysis; type: cell-based; how it was run: as §2
[15] = biological target: T1, Estrogen receptor (Homo sapiens); test: Activity at ERalpha in human MCF7 cells assessed as increase in E2-induced PS2 expression at 20 uM incubated for 2 hrs prior to E2-induction measured after 14 hrs by qPCR analysis; type: cell-based; how it was run: as §2

SMILES	Activity [2]	Activity [3]	Activity [4]	inhibition [6]	Activity [7]	Activity [9]	Activity [11]	Activity (CV-1)	Activity (MCF7 [5])	Activity (MCF7 [12])	also measured
CCOC(=O)COc1ccc(-c2ccc(OCCN(C)C)c(C(C)CC)c2)cc1C(C)CC (stereo unspecified)	–	–	–	–	–	–	–	Toxic	–	–	Activity [1]: > 50%; Activity (HepG2): Toxic
CC(C)c1cc(-c2ccc(OCC(=O)O)c(C(C)C)c2)ccc1OCCN(C)C	< 20%	> 20%	inactive	Active	Active	inactive	inactive	–	inactive	inactive	Activity [8]: > 20%; Activity [10]: inactive
CCOC(=O)COc1ccc(-c2ccc(O)c(C(C)CC)c2)cc1C(C)CC (stereo unspecified)	–	–	–	–	–	–	–	Toxic	–	–	inhibition [13]: > 50%
CCOC(=O)COc1ccc(-c2ccc(O)cc2)cc1	< 20%	–	–	–	–	–	–	–	–	–	Activity [1]: > 50%
CN(C)CCOc1ccc(-c2ccc(OCC(=O)O)c(Cc3ccccc3)c2)cc1Cc1ccccc1	–	> 20%	inactive	Active	Active	inactive	inactive	–	inactive	inactive	inhibition [13]: > 50%; Activity [8]: > 20%; Activity [10]: inactive
CN(C)CCOc1ccc(-c2ccc(OCC(=O)O)cc2)cc1	< 20%	> 20%	> 20%	Active	Active	> 20%	> 20%	–	inactive	inactive	Activity [8]: > 20%; Activity [10]: inactive
CCOC(=O)COc1ccc(-c2ccc(OCCN(C)C)c(Cc3ccccc3)c2)cc1Cc1ccccc1	–	–	–	–	–	–	–	Toxic	–	–	–
CCOC(=O)COc1ccc(-c2ccc(OCCN(C)C)c(C(C)(C)C)c2)cc1C(C)(C)C	< 20%	–	–	–	–	–	–	Toxic	–	–	–
CN(C)CCOc1ccc(-c2ccc(OCC(=O)O)c(C(C)(C)C)c2)cc1C(C)(C)C	–	> 20%	> 20%	Active	Active	> 20%	> 20%	–	inactive	inactive	Activity [14]: > 20%; Activity [15]: > 20%
CCOC(=O)COc1ccc(-c2ccc(O)c(Cc3ccccc3)c2)cc1Cc1ccccc1	< 20%	–	–	–	–	–	–	–	–	–	–
CCOC(=O)COc1ccc(-c2ccc(O)c(C(C)C)c2)cc1C(C)C	–	–	–	–	–	–	–	Toxic	–	–	inhibition [13]: > 50%
CCOC(=O)COc1ccc(-c2ccc(OCCN(C)C)cc2)cc1	< 20%	–	–	–	–	–	–	–	–	–	Activity [1]: > 50%

Second part, led by results:

Activity [2]	Activity [3]	Activity [4]	inhibition [6]	Activity [7]	Activity [9]	Activity [11]	SMILES	Activity (CV-1)	Activity (MCF7 [5])	Activity (MCF7 [12])	also measured
< 20%	–	–	–	–	–	–	CCOC(=O)COc1ccc(-c2ccc(O)c(C(C)(C)C)c2)cc1C(C)(C)C	–	–	–	Activity [1]: > 50%
–	> 20%	inactive	Active	Active	inactive	inactive	CCC(C)c1cc(-c2ccc(OCC(=O)O)c(C(C)CC)c2)ccc1OCCN(C)C (stereo unspecified)	–	inactive	inactive	Activity [8]: > 20%; Activity [10]: > 20%
< 20%	–	–	–	–	–	–	CCOC(=O)COc1ccc(-c2ccc(OCCN(C)C)c(C(C)C)c2)cc1C(C)C	–	–	–	–
